# IDE act: IDE (human) activation, cell-based; P14735; HEK cells, FAbeta-B cleavage, fluorescence polarization; 0% vehicle, 100% cell-free pure enzyme wells; activation, % at 5.96 µM; 0.073% of 340,000 active; AID 493087;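 active = activation above the mean of all tested compounds plus 3 SD, set per screening campaign, cut at about 17% in these data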
# IDE inh: inhibitors of human insulin-degrading enzyme in cells; P14735; HEK cells, FAbetaB cleavage, fluorescence polarization; inhibition, % at 5.59 µM; 0.41% of 320,000 active; AID 434962;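 active = percent inhibition above the average of all tested compounds plus 3 SD, set per screening campaign, cut at about 16% in these data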;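 also: IDE supplied by intact live HEK cells; FP after avidin binding of uncleaved biotin substrate so inhibition keeps polarization high; 0% = DMSO wells and 100% = 60 µM reference IDE inhibitor Ii1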
# ASAP1 inh: inhibitors of human ASAP1 ArfGAP activity | ASAP1-stimulated ARF1 GTP hydrolysis, GDP FP detection | inhibition, % at 16.5 µM | 0.19% of 360,000 active | AID 624377; in the data active = inhibition above about 25%;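 also: 0% = vehicle with enzyme and substrate and 100% = no enzyme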
# PREPL inhibitor: inhibits the human prolyl oligopeptidase-like enzyme; Q4J6C6; recombinant PREPL, fluorescence polarization activity-based probe; inhibition, % at 5.96 µM; 0.68% of 320,000 active;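 also: 0% = enzyme with DMSO and 100% = wells lacking enzyme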
# ARFGAP1 inhibitor: inhibits rat ARF GTPase activating protein 1; 0.26% of 360,000 active; Q62848; inhibition, % at 16.5 µM; AID 651572; Arfgap1-stimulated ARF1 GTP hydrolysis, GDP FP detection;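 active = inhibition above a per-plate limit, mean inhibition of low control wells plus 3 SD, cut at about 25% in these data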;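 also: 0% = DMSO wells with enzyme and 100% = wells lacking Arfgap1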
#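 Material: rat Arfgap1 catalytic domain, aa 1-136; also added: human ARF1(Δ1-17)-GTP substrate; compound dosing: one concentration, 16.5 µM, DMSO 1.26%; incubation: GTP hydrolysis reaction 2 h at 25 °C; measured by: Tracer-displacement fluorescence polarization with EDTA stop, 620/688 nm; evaluation: % inhibition from polarization; repeats: one replicate per compound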
# PREPL confirm: confirmation of human PREPL enzyme inhibitors. shares compounds with PREPL inhibitor. recombinant PREPL, fluorescence polarization activity probe. inhibition, % at 5.96 µM. 67% of 2,000 active;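 also: 0% = protein with DMSO and 100% = wells lacking protein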
# * hit, by the source's call; . = not tested or not shown. A selection: hits, their analogues and other compounds. The true share with any hit is near 1.2%. Rule as the data show it, unless noted: active = inhibition above about 43%; inactive = the rest.
SMILES,IDE act,IDE inh,ASAP1 inh,PREPL inhibitor,ARFGAP1 inhibitor,PREPL confirm
COc1cccc(CNCc2ccc(OC)cc2OC)c1,1,7,5,5,4,.
C[C@H]1CCCCO[C@@H](CN(C)CC2CC2)[C@@H](C)CN([C@@H](C)CO)C(=O)c2cc(NS(=O)(=O)c3ccccc3)ccc2O1,.,.,-13,.,1,.
O=C(CCN1C(=O)S/C(=C\C=C\c2ccccc2)C1=O)Nc1ccc(O)cc1,-1,-2,13,43*,10,34
CN1Cc2c(N3CCOCC3)nc3sc(C(=O)c4ccccc4)c(N)c3c2CC1(C)C,-3,-6,14,61*,1,64*
CC1=CC2=NC(=O)/C(=C\c3ccc(OC(=O)c4ccco4)cc3)C(=N)N2O1,4,6,19,10,12,.
COc1ccc2c(c1)C(CC(C)=O)N(c1ccc(-c3cccnc3)cc1)C(c1ccsc1)=C2 (configuration not stated),.,.,2,.,5,.
O=C(NCc1cccnc1)c1cc(C(=O)NCc2cccnc2)cc([N+](=O)[O-])c1,.,.,5,.,-5,.
COc1ccc(C2c3ccc4ccccc4c3Oc3ncn(CCN4CCOCC4)c(=N)c32)cc1OC (configuration not stated),4,2,-6,46*,4,36
CCNc1cc(O)ccc1C,7,2,.,70*,.,15
O=C(COc1ccccc1[N+](=O)[O-])N/N=C/c1ccc(O)c([N+](=O)[O-])c1,5,4,5,-7,-2,.
COc1ccc2c(c1)c(C(O)CN1CCN(Cc3ccc4c(c3)OCO4)CC1)c(C)n2C (configuration not stated),5,1,8,47*,-2,32
COc1ccc(CN2CCN(c3cc(C)nc4c5c(C)cc(C)nc5nn34)CC2)cc1F,5,2,12,46*,-6,34
Cc1ccc(C)n1-c1ccc(C(=O)NN)s1,4,2,-8,56*,-6,17
Cc1c(C(=O)O)cccc1-c1ccc(/C=N/Nc2ccc(Br)cc2)o1,1,-1,9,46*,-11,22
Cn1cnc(C(=O)N2CCN(c3ccccc3)CC2)c1C(=O)N1CCN(c2ccccc2)CC1,5,0,5,45*,-7,40
Cc1ccc(Nc2ncccc2C(=O)NCc2cccs2)c(C)c1,-3,5,7,10,24,.
CN(C)S(=O)(=O)n1cnc([C@@H]2[C@H]3C(=O)OC[C@@H]3C[C@@]23N=CN(Cc2ccccc2)C3=O)c1,7,-1,2,5,2,.
Cc1ccc(C(C)C)c(OCc2ccc(C(=O)N/N=C/c3ccc(C(=O)O)cc3)cc2)c1,7,4,-18,-4,-15,.
CC(=O)Nc1ccc(NC(=O)C(C)OC(=O)/C(C#N)=C/c2ccc(N(C)C)cc2)cc1 (configuration not stated),-35,10,2,-85,-1,.
CCC(C)c1ccc(NC(=O)C2CC3CCC2C3)cc1 (configuration not stated),6,-5,-6,0,12,.
CN(C)c1ccc(C(CNS(=O)(=O)c2ccc(F)c(F)c2)c2c[nH]c3ccccc23)cc1 (configuration not stated),3,2,0,16,11,.
O=C(O)COc1ccccc1/C=N/NC(=O)Cc1ccccc1,1,-1,-5,24,-3,.
O=C(Nc1ccc(F)cc1F)c1cc(-c2ccc3c(c2)OCO3)on1,2,2,1,3,11,.
CCOc1cc(C2C(C#N)=C(N)SC(N)=C2C#N)ccc1OCCN1CCOCC1,1,8,0,4,7,.
O=C(C[C@H]1C=C[C@@H](NS(=O)(=O)c2ccccc2)[C@@H](CO)O1)NCc1ccc(Cl)c(Cl)c1,.,.,-6,.,13,.
Cc1cc(C)n2nc(CC#N)c(C#N)c2n1,2,1,-6,18,3,.
COc1ccc(-c2cn(Cc3ccc(C(N)=O)cc3)c(CCN)n2)cc1,2,-2,9,46*,5,41
O=C(NCCO)c1ccc2nc(-c3ccco3)c(-c3ccco3)nc2c1,-3,-9,1,17,-7,.
CC(C)C[C@H]1CNC(=S)N1CC1CCCN1C[C@H](CC(C)C)N1C[C@H](Cc2ccc(O)cc2)N(CC2CCCCCC2)C1=S (some centres not stated),2,.,-14,.,3,.

# Screening data: PubChem BioAssay, The Scripps Research Institute Molecular Screening Center
